# MEX-5 binding: C. elegans MEX-5 TCR-2 RNA binding activity; Q9XUB2; 300,000 compounds, 0.38% hits; activity score (negative = inhibition of binding), % at 10 µM; AID 1832; MEX-5/FITC-TCR2 RNA binding, fluorescence polarization; active compounds read low;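 active = inhibition past about -25% in most replicates, and total fluorescence under double the plate's negative control median, limit read from the data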;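 note: 0% = DMSO and -100% = 5 µM competing unlabeled TCR2 RNA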
# CendR NRP1 mod: modulators of CendR peptide binding to human neuropilin-1 | O14786 | FAM-RPARPAR peptide binding to NRP-1, fluorescence polarization | inhibition, % at 25 µM | 360,000 compounds, 0.85% hits | AID 602438;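 active = inhibition or corrected inhibition above about 18%, plus a signal ratio from 0.5 to 1.5, limit read from the data, passing the limit was not always enough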
# Target sequence (O14786 whole entry, looked up): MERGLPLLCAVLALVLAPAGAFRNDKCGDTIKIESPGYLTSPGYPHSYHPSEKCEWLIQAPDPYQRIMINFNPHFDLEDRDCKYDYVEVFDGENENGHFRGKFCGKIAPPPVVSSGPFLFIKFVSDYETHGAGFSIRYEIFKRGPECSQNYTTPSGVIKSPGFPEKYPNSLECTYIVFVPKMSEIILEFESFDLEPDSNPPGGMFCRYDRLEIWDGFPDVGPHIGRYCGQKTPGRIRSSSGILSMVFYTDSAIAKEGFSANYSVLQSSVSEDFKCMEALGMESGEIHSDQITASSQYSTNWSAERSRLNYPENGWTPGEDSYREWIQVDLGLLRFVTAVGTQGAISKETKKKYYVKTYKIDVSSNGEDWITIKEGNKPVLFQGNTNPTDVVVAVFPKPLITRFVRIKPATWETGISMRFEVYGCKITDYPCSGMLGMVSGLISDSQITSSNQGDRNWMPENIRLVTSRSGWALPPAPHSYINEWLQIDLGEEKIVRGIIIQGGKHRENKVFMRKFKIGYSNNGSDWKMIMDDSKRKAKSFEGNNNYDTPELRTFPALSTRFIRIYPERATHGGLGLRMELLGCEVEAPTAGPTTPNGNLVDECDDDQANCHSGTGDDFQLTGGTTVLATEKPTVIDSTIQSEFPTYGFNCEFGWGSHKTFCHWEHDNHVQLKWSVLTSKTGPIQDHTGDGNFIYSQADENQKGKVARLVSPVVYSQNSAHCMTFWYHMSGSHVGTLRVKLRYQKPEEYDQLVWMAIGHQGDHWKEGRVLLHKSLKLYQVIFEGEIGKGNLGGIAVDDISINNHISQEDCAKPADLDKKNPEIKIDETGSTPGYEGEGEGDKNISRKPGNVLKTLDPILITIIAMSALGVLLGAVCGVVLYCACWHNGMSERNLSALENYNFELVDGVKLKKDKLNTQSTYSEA
# HCV core dimer: blocks dimerization of HCV core protein; inhibition, % at 5 µM; AID 1899; 300,000 compounds, 0.33% hits; TR-FRET GST/Flag-core106 dimerization, 1536-well;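 active = inhibition above the mean of all tested compounds plus 3 SD, set per screening campaign, cut at about 45% in these data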
#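 Material: Tagged HCV core106 pair (GST and Flag) | Amount: GST-core106 13.5 nM, Flag-core106 17 nM | Medium: KF-containing HEPES buffer, pH 7.45, DTT, CHAPS, BSA | Reagent: Eu donor and XL665 acceptor anti-tag antibodies | Schedule: 4 h at 22.5 °C | Technique: Time-resolved FRET, ex 340 nm, em 617 and 671 nm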
# FID counter: fluorescent intercalator displacement, NS3 helicase counter-screen | DNA fluorescent intercalator displacement, fluorescence | inhibition, % at 7.9 µM | 290,000 compounds, 0.17% hits; in the data active = inhibition above about 37%;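 note: 0% = vehicle and 100% = reference compound; higher means more ethidium bromide displaced from hairpin DNA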
# * hit, by the source's call; . = no result given. Rows were chosen to be rich in hits. Some 1.5% of all compounds tested hit in one or more screens of this group.
SMILES,MEX-5 binding,CendR NRP1 mod,HCV core dimer,FID counter
C/C=C\C=C\C(=O)N1CC2(CC(c3cccc(NC(=O)COc4ccc(Cl)cc4)c3)=NO2)C[C@H]1C(N)=O (stereo partly specified),2,-5,47*,.
Cc1ncc(/C=C2\C(=O)Nc3ccccc32)[nH]1,-40*,.,-12,4
COc1ccc(C2C(C(=O)Nc3ccc(F)cc3)=C(C)Nc3nc(CCCO)nn32)cc1 (stereo unspecified),0,20*,0,-5
COC(=O)c1ccc(Cn2nnc3c(=O)[nH]c(C4CCCN(S(=O)(=O)c5cccc(Cl)c5)C4)nc32)cc1 (stereo unspecified),-2,27*,32,-19
Nc1ccn([C@@H]2O[C@H](CNC(=O)[C@H]3CCC(=O)N3)[C@@H](O)[C@H]2O)c(=O)n1,.,-4,.,.
O=C(NCc1ccccn1)c1cccc(NS(=O)(=O)c2ccccc2)c1,-1,5,0,.
CC(c1ccc2ccccc2c1)c1ccccc1C(=O)O (stereo unspecified),.,-19,.,.
COC(=O)[C@@H](NC(=O)NC1CCN(Cc2ccccc2)CC1)C(C)C,-5,-4,2,4
N=c1c2c(n(Cc3ccc(F)cc3)c3c1CCC3)CCCC2,2,24*,0,2
COc1ccc(/C=N/NC(=O)c2nn(-c3ccc(Cl)cc3)c(=O)c3c(N)scc23)cc1,1,30*,40,-16
Cc1ccc(Cc2c(-c3cccc(Cl)c3)nc3ccc(Br)cn23)cc1,.,-25,.,.
COCCN(C(=O)CN1CCCc2ccccc21)c1c(N)n(Cc2ccccc2)c(=O)[nH]c1=O,0,26*,-1,-3
O=C(COc1ccc(F)cc1)NCC1(N2CCCCC2)CCCCC1,.,5,.,.
O=C1c2cc(F)ccc2-n2c1nc1ccccc1c2=O,-33*,-11,3,3
COc1ccc(C2=CC3=C(Br)C(=O)C(C)(OC(=O)c4ccc(Cl)nc4)C(=O)C3=CO2)cc1 (stereo unspecified),-30*,.,25,.
Cc1ccc(C(=O)N/C(=C\c2sccc2C)C(=O)NCc2ccncc2)cc1,3,-12,-8,-4
OC[C@@H]1CN(Cc2ccccc2)C[C@H](n2cnc3c(NCc4ccncc4)ncnc32)O1,.,-8,.,.
CC1(C(=O)Nc2cccc(OC(F)(F)F)c2)Cc2c(-c3cccc(C(N)=O)c3)ccnc2O1 (stereo unspecified),.,1,.,.
c1ccc(COc2ncnc3c2ncn3CCCNCC(c2ccccc2)c2ccccc2)cc1,.,-5,.,.
Nc1ccc(OC(=O)Nc2ccc(O)cc2)cc1,0,4,3,5
COc1ccc(CC(C)N2CCN(Cc3ccccc3)CC2)cc1OC (stereo unspecified),1,0,-13,38*
CC(NCC(O)c1ccc([N+](=O)[O-])cc1)C12CC3CC(CC(C3)C1)C2 (stereo unspecified),1,-1,3,38*
O=[N+]([O-])c1cc([N+](=O)[O-])c2oc(-c3ccccc3)c(Br)c2c1O,-1,-34,.,47*
Cc1nc2ncnn2c(N2CCN(C(=O)c3cccc(F)c3)CC2)c1C,-4,26*,-5,-16
COc1ccccc1CNC(=O)CSc1ccc(-c2ccccn2)nn1,-13,-9,56*,-8
SMILES,MEX-5 binding,CendR NRP1 mod,HCV core dimer,FID counter
Cc1cc2c(=O)[nH]cnc2s1,1,43*,-5,0
CCCC1=NN2C(=N)/C(=C\c3cc(C)n(Cc4ccccc4)c3C)C(=O)N=C2S1,1,13,13,-15
O=C1N/C(=C/c2cccn2-c2ccc(F)cc2)C(=O)N1Cc1ccccc1F,-1,43*,15,-10
C#CCOCCOCCOCCNc1nc(N2CCN(C(=O)[C@H](Cc3ccc(O)cc3)n3cc([C@@H](N)CC(C)C)nn3)CC2)nc(N2CCN(C(=O)[C@H](Cc3cc4ccccc4[nH]3)n3cc([C@@H](N)CC(C)C)nn3)CC2)n1,8,.,-4,37*
COc1ccc(C(=O)C(CCC(CNC(C)(C)C)C(=O)c2ccc(OC)cc2)CNC(C)(C)C)cc1 (stereo unspecified),0,-4,-1,43*
COc1cc2c(cc1OC)C1(Nc3c-2c(Cc2ccccc2)nn3-c2ccccc2)C(=O)Nc2ccccc21 (stereo unspecified),4,-4,58*,-7
COc1ccc(CCNC(=O)COc2cccc(-n3cnnn3)c2)cc1,.,18*,.,.
C/C(=N\NC(=S)NCCc1ccccc1)c1cccs1,-1,28*,0,-14
CCCCNC(=O)c1nc(-c2cccs2)oc1-c1ccc(Cl)cc1,.,8,.,.
O=C(Cc1coc2ccc3ccccc3c12)N1CCN(c2ncccn2)CC1,2,-5,53*,-26
CCc1ccc(OCC(=O)N/N=C\c2ccco2)c([N+](=O)[O-])c1,1,-11,54*,-7
COC(=O)N[C@@H]1C[C@H]2[C@@H]3CC[C@H]4C[C@@H](OC)CC[C@]4(C)[C@H]3CC[C@]12C,.,28*,.,.
COc1ccc(/C=C2\CCCc3c2nc2ccccc2c3C(=O)O)cc1OC,-73*,.,3,-12
CCc1ccc(C(O)c2ncc(-c3ccccc3C(F)(F)F)[nH]2)cc1 (stereo unspecified),.,1,.,.
Oc1ccc(CCNc2c3ccccc3nc3ccccc23)cc1O,-39*,13,-6,39*
Cc1cc(=O)n(C(C)c2ccccc2)n1C(C)c1ccccc1 (stereo unspecified),.,2,.,.
Brc1ccc(C2=CC(c3cccs3)n3ncnc3N2)cc1 (stereo unspecified),-51*,127,10,-3
CCN(CC)CCn1c2ccccc2c2cnc(N)c(C#N)c21,1,-11,-3,50*
O=C(c1ccc([N+](=O)[O-])cc1Cl)N1CCN(Cc2ccccc2)CC1,.,10,.,.
Cc1ccc(NC(=S)Nc2cccc3ccccc23)cc1,-2,28*,3,-6
O=C(Nc1ccc(Cl)c(Cl)c1)N[C@@H]1CC[C@@H](CCn2cc(C3CCCCC3)nn2)O[C@@H]1CO,.,-2,.,.
C#CCOCCOCCOCCNc1nc(N2CCN(C(=O)Cn3cc(CC(C)O)nn3)CC2)nc(N2CCN(C(=O)[C@H](CCCCN)n3cc(CC(C)O)nn3)CC2)n1 (stereo partly specified),.,7,.,.
O=C(Cn1nnc(-c2ccccc2)c1COc1ccc2ccccc2c1)NCC1CC1,.,5,.,.
CC(C)CC(=O)N1CCN(CC2CC=CCC2)CC1 (stereo unspecified),0,-10,-4,1
O=C1CCC(=O)N1c1ccc(-c2nc3sc4c(c3c(=O)o2)CCC4)cc1,2,7,0,-3
SMILES,MEX-5 binding,CendR NRP1 mod,HCV core dimer,FID counter
COc1ccc(CN(C)C(=O)CNC(=O)c2sc3ccccc3c2Cl)c(OC)c1OC,.,46*,.,.
O=[N+]([O-])c1cccc(-c2cn3nc(-c4ccccc4)c(-c4ccccc4)nc3n2)c1,-44*,-1,-1,1
CSc1ccc(-c2cc3c(c4c2ccn4C)C2CCC3C2)cc1 (stereo unspecified),.,25*,.,.
CCOc1ccc(/C=N/OCC(=O)Nc2ccc3c(c2)OCO3)cc1,0,32*,6,-4
COC(=O)C1CCCN1S(=O)(=O)c1ccccc1NC(=O)c1cc(OC)c(OC)c(OC)c1 (stereo unspecified),-2,3,5,-35
O=c1cc(-c2ccccc2Cl)oc2ccc([N+](=O)[O-])c(O)c12,1,-27,2,-1

# Source: PubChem BioAssay (several laboratories)
